The values below come from ChEMBL document CHEMBL2331546, “The structure of anthracycline derivatives determines their subcellular localization and cytotoxic activity” (ACS Med Chem Lett, 2013).

Series [1] can be described thus: Cellular uptake in mouse DA-3 cell mitochondria at 10 uM after 30 mins by mitotracker red staining-based confocal microscopic analysis. It is filed as ADME. The settings on record: da-3, 0.5 h.
A further series deals with SK-OV-3. Description: Cytotoxicity against human SKOV3 cells after 24 hrs by XTT assay. It is filed as functional, cell-based. The settings on record: SK-OV-3, 24 h. A digest of the protocol:
(§1)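 Cells seeded at ~5 × 10^3 per well, exposed to drug at concentrations up to 60 μM for 24 h; viability read by XTT assay and IC50 values derived.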

The next series concerns MCF7. The series can be described thus: Cytotoxicity against human MCF7 cells after 24 hrs by XTT assay. The series is classed as functional, cell-based. The settings on record: MCF7, 24 h. In outline:
as §1
In general terms: Tetrazolium assays rely on reduction of a dye to a coloured formazan, in cell work by metabolically active cells.

Series [2] can be described thus: Cellular uptake in mouse DA-3 cell nucleus at 10 uM after 30 mins by DRAQ5 deep red staining-based confocal microscopic analysis relative to control. The settings on record: da-3, 0.5 h. The series is classed as ADME.
Series [3] has as its system DA-3. Description: Cytotoxicity against mouse DA-3 cells assessed as reduction in cell viability at 20 uM after 60 mins by XTT assay. It is filed as functional, cell-based. A digest of the protocol: (§2)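 DA3 cells incubated with 20 μM anthracycline; XTT viability measured after 60, 120 and 180 min of incubation; percentage cell death expressed relative to untreated control cells (set as 100% viability).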

Series [4] in a line: (§3) Cytotoxicity against mouse DA-3 cells assessed as reduction in cell viability at 20 uM after 180 mins by XTT assay relative to control. It is filed as functional. In outline: as §2
A short description of series [5]: Displacement of YOYO1 from phage lambda DNA by FID assay. On the set-up: species or system Enterobacteria phage lambda. A digest of the protocol:
(§4)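 Run at 37 °C; each well held 500 ng phage lambda DNA (48 Kb) with either SYBR safe (final dilution 1:10000) or YOYO-1 (one dye molecule per 40 base pairs) and test compound at up to 40 μM; dye fluorescence displacement gave IC50.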

The nature of series [6]: Cellular uptake in mouse DA-3 cell cytoplasm at 10 uM after 30 mins by confocal microscopic analysis. It is filed as ADME, cell-based. The settings on record: da-3, 0.5 h.
A short description of series [7]: Cellular uptake in mouse DA-3 cell lysosome at 10 uM after 30 mins by LysoTracker red staining-based confocal microscopic analysis relative to control. The settings on record: da-3, 0.5 h. It is filed as ADME.
Series [8] in a line: Cytotoxicity against mouse DA-3 cells after 24 hrs by XTT assay. It is filed as functional, cell-based. The settings on record: DA-3, 24 h. A digest of the protocol: as §1
Series [9] in a line: Displacement of SYBR from phage lambda DNA by FID assay. The arrangement: species or system Enterobacteria phage lambda. In outline:
as §4

A short description of series [10]: Cytotoxicity against human ES2 cells after 24 hrs by XTT assay. It is filed as functional, cell-based. The settings on record: ES-2, 24 h. A digest of the protocol:
as §1

Series [11] in a line: Cellular uptake in mouse DA-3 cell lysosome at 10 uM after 30 mins by LysoTracker green staining-based confocal microscopic analysis relative to control. It is filed as ADME. The settings on record: da-3, 0.5 h.
A short description of series [12]: Cellular uptake in mouse DA-3 cell mitochondria at 10 uM after 10 hrs by mitotracker red staining-based confocal microscopic analysis. It is filed as ADME. The settings on record: da-3, 10 h.
For series [13], the system named is DA-3. The series is described as §3. It is filed as functional. In outline:
as §2

Series [14] deals with Enterobacteria phage lambda. The series can be described thus: Ratio of idarubicin IC50 to compound IC50 for displacement of YOYO1 from phage lambda DNA.
The nature of series [15]: Cellular uptake in mouse DA-3 cell lysosome at 10 uM after 10 hrs by LysoTracker green staining-based confocal microscopic analysis. The series is classed as ADME. The settings on record: da-3, 10 h.
The nature of series [16]: Cellular uptake in mouse DA-3 cell nucleus at 10 uM after 10 hrs by DRAQ5 deep red staining-based confocal microscopic analysis. It is filed as ADME. The settings on record: da-3, 10 h.
Series [17] is described as follows: Cytotoxicity against mouse DA-3 cells assessed as reduction in cell viability at 20 uM after 6 hrs by XTT assay relative to control. The series is classed as functional.
In series [18] the test system is Enterobacteria phage lambda. Description: Ratio of idarubicin IC50 to compound IC50 for displacement of SYBR from phage lambda DNA.
For series [19], the system named is Enterobacteria phage lambda. The series can be described thus: Ratio of doxorubicin IC50 to compound IC50 for displacement of SYBR from phage lambda DNA.
Series [20] relates to DA-3. The series can be described thus: Cytotoxicity against mouse DA-3 cells assessed as reduction in cell viability at 20 uM by XTT assay. It is filed as functional, cell-based. A digest of the protocol: as §2

Each structure is given as a SMILES string. The source made the active and inactive calls. The calls are words filed in the database; no cut-off is given here.

By IC50 is commonly meant the midpoint of a concentration-inhibition curve. A high value points to a need for much substance. For the molecule `C[C@@H]1O[C@@H](OCc2cc(O)c3c(c2)C(=O)c2cccc(O)c2C3=O)C[C@H](N)[C@H]1O`, the Drug uptake entry in series [1] was “Not Active”; in [2], “Not Active”; in [6], “Active”; in [7], 67.12%. The IC50 is 11.1 µM in the series on SK-OV-3; 23.6 µM in the series with MCF7; > 40 µM in [5]; 7.9 µM in [8]; > 40 µM in series [9]; 6.8 µM in [10]. Moreover, the outcome with DA-3 [3] was Active. Also, in series [4], the Activity was 100%.

As to `Cc1c(O)c2c(c(O)c1CO[C@H]1C[C@H](N)[C@@H](O)[C@H](C)O1)C(=O)c1ccccc1C2=O`, the Drug uptake entry in series [1] is recorded as “Not Active”; in series [2] it was “Not Active”; in series [6], “Active”; in series [7], 84.48%. Besides, the IC50 with SK-OV-3 was 16.3 µM; in the series with MCF7, 17.2 µM; in series [5], > 40 µM; in series [8] it was 17.5 µM; in series [9], > 40 µM; in series [10], 17.7 µM.

In the case of `COc1cccc2c1C(=O)c1c(O)c3c(c(O)c1C2=O)C[C@@](O)(C(C)=O)C[C@@H]3O[C@H]1C[C@H](N)[C@H](O)[C@H](C)O1` [DAUNORUBICIN], the IC50 in the series with SK-OV-3 came out at 20.6 µM; in the series on MCF7, 33.9 µM; in series [5], 0.84 µM; in [8], 1.9 µM; in series [9] it was 0.14 µM; in series [10], 25.5 µM. The values for the Drug uptake entry in series [2] and in series [11] were “Not Active” and 83.19%, respectively. Further, in the series on DA-3 [3], the outcome was Active. Also, the Activity in [4] amounted to 80%.

With `COc1cccc2c1C(=O)c1c(O)c3c(c(O)c1C2=O)C[C@@](O)(C(=O)CO)C[C@@H]3O[C@H]1C[C@H](N)[C@H](O)[C@H](C)O1` [DOXORUBICIN], the Drug uptake entry is on record as “Not Active” in series [1]; 41.43% in [2]; “Active” in series [12]; “Active” in series [15]; 27.55% in series [11]; “Active” in series [16]. Besides, the IC50 with SK-OV-3 is 55.7 µM; in the series with MCF7, > 60 µM; in series [5], 0.6 µM; in [8] it was 4 µM; in series [9] it was 0.73 µM; in series [10], > 60 µM. In addition, the outcome in the series with DA-3 [13] was inactive. The Ratio IC50 in series [14] came to 3. For the same molecule, in [17], the Activity turned out to be 12%.

In the case of `CC(=O)[C@]1(O)Cc2c(O)c3c(c(O)c2[C@@H](O[C@H]2C[C@H](N)[C@H](O)[C@H](C)O2)C1)C(=O)c1ccccc1C3=O` [IDARUBICIN], the values for the Ratio IC50 in [18], in series [19] and in [14] were 5, 5 and 3, respectively. For the same molecule, the Drug uptake result in series [1] was “Not Active”; in series [11], 83.2%. For the same molecule, the IC50 with SK-OV-3 is 4.5 µM; with MCF7, 7.3 µM; in [5], 1.97 µM; in series [8] it was 2.3 µM; in series [9] it was 0.89 µM; in [10] it was 3.2 µM. Further, the result in the series on DA-3 [20] was Active.
